Most compounds without a hit are left out; they make up all but 4.1% or so of the library.
SMARCA2 activ: SMARCA2 function activation, primary screen; AID 652017; activation, % at 9.1 µM; 370,000 tested, 1% active; MG213 cells, MMTV-luciferase reporter, dexamethasone, overnight; in the data active = activation above about 7.8%;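 note: 0% = vehicle wells and 100% = reference activator wells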
Efflux pump inh: blocks antifungal efflux pumps in multiplex yeast assay. S. cerevisiae Candida pump triplex, Nile Red efflux. inhibition, % at 10 µM. 330,000 tested, 0.44% active;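 active = plate passing quality check with inhibition over a set limit, or well fluorescence over plate mean plus 4 SD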;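 note: Nile Red retained in pooled yeast measured as flow cytometry median fluorescence; 0% = buffer negative control and 100% = Enniatin B positive control; higher means more Nile Red kept so more efflux inhibition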
TbMetRS inhib: Trypanosoma brucei MetRS inhibition; 360,000 tested, 0.4% active; inhibition, % at 11.9 µM; AID 624268; purified T. brucei MetRS, ATP depletion, Kinase-Glo luminescence;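 active = inhibition above a per-plate cutoff of the control wells' mean inhibition plus 3 SD, cut at about 5.5% in these data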;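 note: 0% = DMSO wells median and 100% = median of wells with control inhibitor compound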
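Dosing: 11.9 µM single point; system: parasite MetRS enzyme; technique: luminescence of leftover ATP; times: 15 min enzyme-compound preincubation, 2 h reaction, 10 min detection, 25 °C; replicates: each compound tested once; read-out basis: percent inhibition relative to median high and low control wells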
AHR activator: activators of human aryl hydrocarbon receptor; AHR-responsive luciferase reporter cells, luminescence; activation, % at 5 µM; 320,000 tested, 2.5% active; in the data active = activation above about 47%;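 note: 0% = vehicle wells and 100% = reference agonist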
H9c2 TAG inh: reduces triacylglycerol accumulation in H9c2 cells; 230,000 tested, 0.66% active; inhibition, % at 12.5 µM; Nile Red lipid (TAG) fluorescence; cells loaded with 200 µM oleic acid; AID 651582;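 active = pattern-corrected inhibition of lipid staining of at least 50% with the nuclear-stain viability signal not falling by more than 50%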;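 note: 0% = DMSO wells and 100% = triacsin C control wells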
AHR act cf: confirmation of human aryl hydrocarbon receptor activators; shares compounds with AHR activator; human cells, AHR-responsive luciferase reporter, luminescence; activation, % at 9 µM; 2,300 tested, 87% active; AID 2845; in the data active = activation above about 49%;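 note: HepG2 hepatoma cells carrying a DRE-driven firefly luciferase reporter; 0% = vehicle wells and 100% = reference agonist wells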
PXR counter: PXR activation, counter-screen for AHR activators; cell-based PXR reporter, luciferase luminescence; shares compounds with AHR activator; 2,300 tested, 88% active; activation, % at 11.6 µM; in the data active = activation above about 11%;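 note: human hepatoma DPX-2 cells expressing full-length human PXR; 0% = DMSO and 100% = reference agonist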
Target sequence (O75469 whole entry, looked up): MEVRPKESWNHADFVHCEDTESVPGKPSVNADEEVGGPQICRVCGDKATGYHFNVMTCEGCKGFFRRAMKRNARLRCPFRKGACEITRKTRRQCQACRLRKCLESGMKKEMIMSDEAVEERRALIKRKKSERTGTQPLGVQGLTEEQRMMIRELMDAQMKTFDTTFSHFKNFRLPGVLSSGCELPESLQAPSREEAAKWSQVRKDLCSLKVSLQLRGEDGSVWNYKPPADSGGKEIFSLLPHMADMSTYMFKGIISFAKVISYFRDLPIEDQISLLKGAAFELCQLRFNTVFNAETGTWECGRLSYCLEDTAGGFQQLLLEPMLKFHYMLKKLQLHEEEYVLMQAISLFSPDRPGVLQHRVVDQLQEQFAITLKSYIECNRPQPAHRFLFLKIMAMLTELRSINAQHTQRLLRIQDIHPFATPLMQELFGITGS
Tb MetRS conf: confirmation of Trypanosoma brucei MetRS inhibitors; shares compounds with TbMetRS inhib; T. brucei MetRS enzyme, luminescence (ATP depletion); inhibition, % at 11.9 µM; 1,400 tested, 93% active; AID 624412; in the data active = inhibition above about 7%
Jurkat cytotox: counter-screen for T. brucei MetRS inhibitors: Jurkat cell cytotoxicity | shares compounds with TbMetRS inhib | Jurkat cells viability, ATP luminescence | inhibition, % at 8.3 µM | 1,400 tested, 12% active; in the data active = inhibition above about 15%;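 note: 0% = vehicle and 100% = reference inhibitor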
Tb MetRS inh FP: T. brucei MetRS inhibition, orthogonal assay; shares compounds with TbMetRS inhib; purified T. brucei MetRS, fluorescence polarization; inhibition, % at 11.9 µM; 1,400 tested, 44% active; AID 651607; in the data active = inhibition above about 17%;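 note: 0% = vehicle wells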
TAG conf: confirmation of triacylglycerol accumulation inhibitors; AID 651629; H9c2 lipid accumulation, Nile Red fluorescence; cells loaded with 200 µM oleic acid; shares compounds with H9c2 TAG inh; inhibition, % at 12.5 µM; 990 tested, 71% active;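 active = mean inhibition across replicates of 40% or more; inactive = mean inhibition below 40%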;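 note: plate controls were DMSO only wells for no effect and Triacsin C treated wells for full effect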
SMARCA2 conf: confirmation of SMARCA2 (BRM) function activators; MG213 cells, MMTV-luciferase with dexamethasone, luminescence, overnight; MG213 cells expressing E1A, Rb sequestered; DMSO wells 0%, reference activator 100%; shares compounds with SMARCA2 activ; activation, % at 9.1 µM; 3,500 tested, 30% active; AID 652260;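 active = activation above its plate's cutoff, the mean activation of tested wells plus 3 SD, cut at about 7.9% in these data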
VP16 Luc act: activates GAL4-VP16 luciferase, flagging SMARCA2 activator hits; HEK293 GAL4-VP16 pG5luc reporter, luciferase luminescence; scaled: DMSO wells 0%, SAHA wells 100%; activation, % at 9.1 µM; shares compounds with SMARCA2 activ; 3,500 tested, 41% active;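 active = activation above the solvent-only control well mean plus 3 SD, averaged across control plates, cut at about 5.2% in these data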
* marks the source's active call; other numbers are inactive results; nt = no result shown; ! = not confirmed by another sample.

SMILES	SMARCA2 activ	Efflux pump inh	TbMetRS inhib	AHR activator	H9c2 TAG inh	AHR act cf	PXR counter	others
Cc1cc(N/N=C/c2cccc(Br)c2)nc2ccccc12	12*	0	-1	100*	nt	97*	34*	SMARCA2 conf=4;VP16 Luc act=7.8*
O=C(N/N=C\c1ccc(Cl)s1)C1COc2ccccc2O1 (stereo unspecified)	-5	0	0	0	-2	nt	nt
COc1ccccc1NC(=O)Nc1cnccn1	4	0	-1	-1	nt	nt	nt
CN1CCN(c2ccc(NC(=O)c3sc4ccccc4c3Cl)cc2)CC1	8.4*	0	0	80*	4	49*	nt	SMARCA2 conf=1;VP16 Luc act=3
OC[C@@H]1CC[C@@H]2O[C@H](CCc3ccc(-c4ccc(F)cc4)cc3)[C@H](n3cc(C4CC4)nn3)C[C@@H]2O1	-4	nt	nt	nt	nt	nt	nt
COc1ccccc1-c1cccc2c3c([nH]c12)[C@@H]1C[C@H]2[C@@H](C(=O)N1CC3)[C@H](C)ON2C	0	nt	nt	nt	nt	nt	nt
COc1ccccc1CN1CCc2c([nH]c3ccccc23)C1	2	0	16*	99*	nt	90*	27*	Tb MetRS conf=31*;Jurkat cytotox=15;Tb MetRS inh FP=12
CCCCCC(=O)Nc1nc(C)c(-c2csc(Nc3cc(OC)ccc3OC)n2)s1	1	0	0	84*	59*	82*	73*	TAG conf=75*
COc1ccccc1NC(=O)N1CCC(c2nc3cc(C)c(C)cc3[nH]2)CC1	1	0	-1	133*	51*	34	56*	TAG conf=45*
Nc1c(Cl)cc(-c2csc(N3CCCC3c3nc4cc(Cl)c(N5CCCCC5)cc4n3CCCO)n2)cc1Cl (stereo unspecified)	0	nt	0	86*	93*	86*	197*	TAG conf=128*
COc1ccc(/C=C2\CCCC3C2=NN(C(=O)CSc2ncn[nH]2)C3c2ccc(OC)cc2)cc1 (stereo unspecified)	-1	0	2	1	nt	nt	nt
Cc1ccc(NC(=O)CSc2nnnn2-c2ccc3c(c2)OCO3)cc1C	-4	0	-1	159*	57*	167*	226*	TAG conf=-15
COC(=O)[C@]1(C)CN(C(=O)OC(C)(C)C)C2=C1C(=O)C[C@](C)(C(=O)OC(C)(C)C)C2	-2	nt	nt	nt	nt	nt	nt
O=C(Nc1cccc(Br)c1)OC1CC2CC1[C@H]1CCCCN1[C@H]2Cc1ccccc1 (stereo partly specified)	-2	nt	nt	nt	nt	nt	nt
CC(C)(C)C(=O)CSc1nc2ncc(Br)cc2[nH]1	-1	0	7.5*	84*	17	57*	125*	Tb MetRS conf=18*;Jurkat cytotox=-1;Tb MetRS inh FP=7
C=CCNc1ncnc2c1[nH]c1ccc(Cl)cc12	-1	0	51*	110*	0	113*	44*	Tb MetRS conf=64*;Jurkat cytotox=18*;Tb MetRS inh FP=38*
COC(=O)C[C@@H]1CC[C@@H]2[C@@H](COc3ccc(NC(=O)Nc4cccc(Cl)c4)cc3C(=O)N2C)O1	-5	nt	nt	nt	nt	nt	nt
COc1cc(NC(=O)c2csc(N)n2)cc(C(=O)Nc2cccc(C(F)(F)F)c2)c1	-4	0	-1	85*	59*!	91*	32*	TAG conf=50*
Cc1cc(N/N=C\c2ccccc2)nc(-c2ccccc2O)n1	13*	0	-1	82*	nt	108*	15*	SMARCA2 conf=-2;VP16 Luc act=3
CCCc1cc(=O)n2[nH]c(-c3ccc(Br)cc3)cc2n1	8.2*	0	0	104*	6	110*	47*	SMARCA2 conf=4;VP16 Luc act=9.2*
Fc1ccccc1CSc1nc2ncc(Br)cc2[nH]1	7	0	5.9*	104*	-3	71*	100*	Tb MetRS conf=14*;Jurkat cytotox=-4;Tb MetRS inh FP=17*
Cc1ccc2[nH]c3c(NCCCN4CCCC4=O)ncnc3c2c1	4	0	21*	86*	3	84*	162*	Tb MetRS conf=36*;Jurkat cytotox=2;Tb MetRS inh FP=25*
COc1ccc(OC)c(NC(=O)c2ccccc2NC(=O)c2ccco2)c1	-3	0	-1	6	2	nt	nt
CC(C)CNC(=O)OCc1cn(Cc2cccc(C(F)(F)F)c2)nn1	-1	nt	nt	nt	nt	nt	nt
C=CCN(CC#Cc1ccccc1)Cc1ccc(OC)cc1OC	0	nt	nt	nt	nt	nt	nt
SMILES	SMARCA2 activ	Efflux pump inh	TbMetRS inhib	AHR activator	H9c2 TAG inh	AHR act cf	PXR counter	others
Nc1cccc2c(O)cccc12	-7	0	2	5	28	nt	nt
NNc1nc2c(-c3ccc(Cl)cc3)nnn2c2ccccc12	8.4*	0	-1	97*	-3	117*	16*	SMARCA2 conf=7;VP16 Luc act=11*
O=C(Cc1coc2ccc3ccccc3c12)Nc1nccs1	-2	0	-1	79*	52*	93*	22*	TAG conf=43*
Clc1cc(Cl)cc(CN2CCN(c3ncc(Cc4ccccc4)cn3)CC2)c1	-4	nt	nt	nt	nt	nt	nt
CC(=O)Nc1ccc(C(=O)Nc2nc(-c3ccccn3)cs2)cc1	-1	0	-1	16	5	nt	nt
CN1CC=C(c2ccccc2)N(c2ccccc2)C1=O	1	nt	nt	nt	nt	nt	nt
COCCOC(=O)c1[nH]c2c(c1C)C(=O)CC(c1ccccc1)C2 (stereo unspecified)	nt	0	0	115*	80*	56*	124*	TAG conf=47*
Clc1cccc(Nc2nc(-c3ccncc3)cs2)c1	1	0	2	98*	81*	96*	11*	TAG conf=59*
COc1ccc(/C=N/Nc2nc3ccccc3[nH]2)cc1OC	-1	0	8.5*	111*	nt	86*	nt	Tb MetRS conf=12*;Jurkat cytotox=2;Tb MetRS inh FP=31*
Cc1ccc2c(c1)N=C(c1ccc(F)cc1)CO2	6	0	-2	35	-15	nt	nt
O=C(Nc1cccc(-c2csc(Nc3ccc(Cl)cc3)n2)c1)c1cccc(C(F)(F)F)c1	1	0	0	106*	54*	37	25*	TAG conf=65*
O=c1[nH]c2ccccc2c2nc3ccccn3c12	12*	0	-1	91*	-3	117*	19*	SMARCA2 conf=16*;VP16 Luc act=7.1*
